Data as given in article PMC4076841 (Biomaterials, 2014).

Assays:
[1] = Toxicity and pathology studies; type: in vivo, mice
In short: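 Female athymic nude mice (5–6 wk, 18–22 g) were dosed IV weekly during therapeutic treatment. Mice for histology received four doses of 1 mg/kg each. Serum AST, ALT and BUN were measured, with BUN taken 7 days after the last dose. Heart, liver, spleen, lung and kidney were formalin-fixed, H&E-stained and imaged by light microscopy. Data are mean ± SEM, compared by one-way ANOVA.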

[2] = Biodistribution of Pt in A375M tumor-bearing mice; type: in vivo; conditions: 1 mg/kg Pt IV, 24 h post injection
[3] = cited from earlier work
[4] = cited from earlier work; remark: listed apart in the source

SMILES	nephrotoxicity (kidney H&E histology) ([1]; four doses, 1 mg/kg each)	BUN versus control group ([1]; measured 7 days after the last treatment)	ALT ([1]; serum, after treatment)	AST ([1]; serum, after treatment)	accumulation in tumors, injected dose (ID) per gram [2]	anti-tumor efficacy [3]	solubility in water and organic solvents [4]
[NH2][Pt]([NH2])([Cl])[Cl] [CDDP, cisplatin]	glomeruloscelorsis, tubular cell atrophy, and cystic dilatation of renal tubes	no significant difference	fell within the normal range	fell within the normal range	1.2 % ID/g	–	–
[NH2][Pt]([NH2])([I])[I] [CDDP-I, iodinated cisplatin]	–	–	–	–	–	ineffective	insolubility
